Data taken from ChEMBL document CHEMBL1146602, “4-Hydroxymethyl-3-aminoacridine derivatives as a new family of anticancer agents” (J Med Chem, 2003).

What was measured:
HT-29 = experiment: In vitro cytotoxicity against HT-29 (human colon cancer) cell line.; assay type: functional, cell-based
Outline: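 HT29 colon adenocarcinoma cells in DMEM with 10% FCS, seeded at 5×10^4 cells/well and grown 2 days, then exposed 24 h to compounds in DMSO (DMSO controls). Cells washed with PBS and regrown 3 days drug-free. Survival read by MTT (30 min, 100 µg/well), formazan dissolved in DMSO, A540, as % of controls. IC50 taken from regression curves.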

[1] = Partition coefficient (logP); assay type: physicochemical; settings: octanol/water
A549 = experiment: In vitro cytotoxicity against A549 (human lung carcinoma) cell line.; assay type: functional, cell-based
Outline: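 Clonogenic test on A549 lung adenocarcinoma cells in F12-K with 10% FCS, plated at 200 cells/well. After 24 h, exposed 24 h to compounds at various concentrations, washed with PBS, then grown 14 days drug-free. Giemsa-stained colonies counted; survival as % of untreated controls.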

L1210 = experiment: In vitro cytotoxic against L1210 (murine leukemia) cell line.; assay type: functional, cell-based; settings: Mus musculus
Outline: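 L1210 mouse leukaemia cells in DMEM with 10% FCS, seeded at 10⁵ cells/mL and grown 24 h (about 3×10^5 cells/mL). Compounds added in DMSO at increasing concentrations, in duplicate, against DMSO controls. Cells counted with a Coulter counter after a further 24 h at 37 °C, 5% CO2. IC50 (50% reduction in cell number versus controls) taken from regression curves.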

Row | logP [1] | Compound | IC50 (HT-29) [nM] | IC50 (A549) [nM] | IC50 (L1210) [nM]
1 | 1.56 | CNc1ccc2cc3ccc(N(C)S(C)(=O)=O)cc3nc2c1CO | 1200 | 300 | 200
2 | 2 | CCOC(=O)Nc1ccc2cc3ccc4c(c3nc2c1)COC(=O)N4 | 11000 | 2200 | 2700
3 | 3.12 | CCOC(=O)Nc1ccc2cc3ccc4c(c3nc2c1)COCN4C(=O)OCC | > 100000 | 19000 | 84000
4 | 2.07 | CCOC(=O)Nc1ccc2cc3ccc4c(c3nc2c1)COCN4 | 1300 | > 50 | 80
5 | 1.75 | CCOC(=O)N1COCc2c1ccc1cc3ccc(NC)c(CO)c3nc21 | 4200 | 350 | 1500
6 | 1.7 | CN1COCc2c1ccc1cc3ccc4c(c3nc21)COC(=O)N4 | 9000 | 450 | 1000
7 | 1.55 | CCOC(=O)Nc1ccc2cc3ccc(N)c(CO)c3nc2c1 | 40 | 10 | 10
8 | 2.5 | CCOC(=O)N1COCc2c1ccc1cc3ccc4c(c3nc21)COCN4C(=O)OCC | 1000 | 3500 | > 200000
9 | 1.64 | CN1COCc2c1ccc1cc3ccc(N)c(CO)c3nc21 | 300 | 50 | 650
10 | 2.1 | CNc1ccc2cc3ccccc3nc2c1CO | 2500 | 1400 | 1100

The remaining lines, values behind:

Row | Compound | logP [1] | IC50 (HT-29) [nM] | IC50 (A549) [nM] | IC50 (L1210) [nM]
11 | Nc1ccc2cc3ccccc3nc2c1CO | 1.77 | 25 | 5 | 20
12 | CS(=O)(=O)Nc1ccc2cc3ccc4c(c3nc2c1)COCN4 | 0.7 | 12000 | 6000 | 6200
13 | CCOC(=O)Nc1ccc2cc3ccc(NC)c(CO)c3nc2c1 | 1.97 | 350 | 30 | 90
14 | CN(C)c1ccc2cc3ccccc3nc2c1CO | 2.2 | 14000 | 13000 | 6000
15 | c1cc2cc3ccc4c(c3nc2c2c1NCOC2)COCN4 | 2.17 | 1500 | 20 | 350
16 | CN(c1ccc2cc3ccc4c(c3nc2c1)COCN4)S(C)(=O)=O | 1.54 | 2300 | 1300 | 600
17 | O=C1Nc2ccc3cc4ccccc4nc3c2CO1 | 1.64 | 17000 | 7000 | 2800
18 | CNc1ccc2cc3ccc4c(c3nc2c1CO)COCN4 | 1.65 | 2000 | 100 | 500
19 | CNc1ccc2cc3ccc(NS(C)(=O)=O)cc3nc2c1CO | 0.55 | 29000 | 4400 | 2800
20 | CNc1ccc2cc3ccc4c(c3nc2c1CO)COCN4S(C)(=O)=O | 1.2 | 3700 | 100 | 1600
